# Screening results from PubChem BioAssay.
# VIM-2 inh: VIM-2 metallo-beta-lactamase inhibitors, primary screen, biochemical, epi-absorbance readout, Pseudomonas aeruginosa enzyme; purified VIM-2, nitrocefin hydrolysis, epi-absorbance fluorescence; inhibition, % at 5.6 µM; actives 0.89% (n = 290,000);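 active means inhibition above the mean of all tested compounds plus 3 SD, cutoff set per screening run, cut at about 7.5% in these data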;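 further: red hydrolysis product quenches plate fluorescence so inhibitors raise well fluorescence; 0% = enzyme with DMSO and 100% = DMSO without enzyme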
# NLRP3 yeast inh: NALP3 inflammasome inhibitors in reconstituted yeast, primary screen, luminescence, uHTS; Yeast reconstituted NLRP3/ASC/caspase-1, beta-gal luminescence, 24 h; inhibition, % at 10 µM; actives 0.39% (n = 330,000); AID 2825, 2010;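 active means inhibition of 50% or more; inactive means inhibition below 50%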;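 further: plate controls were induced DMSO wells for no effect and uninduced yeast grown without galactose for full effect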
# IMP-1 inh: IMP-1 metallo-beta-lactamase inhibitors, primary screen, biochemical, epi-absorbance readout, Pseudomonas aeruginosa enzyme; metallo-beta-lactamase IMP-1 (Pseudomonas aeruginosa); purified IMP-1, nitrocefin hydrolysis, epi-absorbance fluorescence; inhibition, % at 5.6 µM; actives 0.45% (n = 290,000); AID 1556, 2009;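 active means inhibition above the mean plus 3 SD of all compounds in the same screening run, cut at about 4.5% in these data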;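 further: 0% = IMP-1 with DMSO and 100% = DMSO wells lacking enzyme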
#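 assay system = purified recombinant IMP-1 metallo-beta-lactamase enzyme | schedule = 15 min preincubation plus 25 min reaction at 25 °C | signal = Epi-absorbance fluorescence, 480 nm excitation, 530 nm emission | read-out basis = percent inhibition from optical density relative to buffer-blank wells | controls = IMP-1 with DMSO as 0%, enzyme-free DMSO as 100%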
# PolyA inhibitor: polyadenylation inhibitors in yeast reporter cells, primary screen, luminescence, S. cerevisiae | S. cerevisiae SKY197-pL101 polyadenylation reporter, beta-gal luminescence; efflux-impaired pdr1/pdr3 knockout yeast; score 100 = 6 SD above DMSO | activity score, % at 12 µM | actives 0.02% (n = 300,000) | AID 1875, 2009;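 active means lowest replicate activity score at least 50, where 100 means six control SD above control mean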;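 further: yeast exposed to compound for 9 h at 30 °C; higher score means more reporter readthrough which indicates perturbed polyadenylation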
# NALP1 inh: NALP1 inflammasome inhibitors in reconstituted yeast, colorimetric, S. cerevisiae, triplicate retest. S. cerevisiae NALP1/ASC/caspase-1 growth, X-gal OD620, 72 h. inhibition, % at 10 µM. actives 0.61% (n = 280,000); in the data active means inhibition mostly above about 24%, no sharp cut-off; inactive means mostly below about 32%
# SUMO Mot1 rescue: yeast Mot1-301 growth rescue at high temperature, primary screen, SUMOylation pathway inhibitor project, S. cerevisiae, ATP luminescence, 38.5C. S. cerevisiae Mot1-301 growth rescue; percent above DMSO median, 100 means doubled. growth rescue, % at 18.8 µM. actives 1% (n = 320,000);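 active means every valid replicate shows activation above 250% relative to neutral control wells; inactive means the rest, any valid replicate at or below 250%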;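 further: OY570 slx delta 5 strain wells were the positive control but not used for scaling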
# Yeast Mot1 SUMO: growth restoration of Mot1-301 yeast on galactose, dose response, SUMO pathway inhibitor project, whole organism, S. cerevisiae, ATP luminescence, cherry-picked samples; shares compounds with SUMO Mot1 rescue; S. cerevisiae Mot1-301 galactose growth, 24 h; -100 = growth of slx-deleted rescue strain; growth activity, percent, % at 42 µM; 2,300 tested, under 10 active;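 active means Signal drops as the depositor expects, and the fitted half-maximal dose is no more than ten times the top valid tested dose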;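 further: more negative values mean stronger growth rescue toward the control strain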
# * = called active by the depositor; · = no result given; + = active, no number; ! = a repeat was not active; [ ] = dose if it differs, or a comment. Rows were chosen to be rich in hits. Some 2.9% of all compounds tested hit in one or more screens of this group.
SMILES,VIM-2 inh,NLRP3 yeast inh,IMP-1 inh,PolyA inhibitor,NALP1 inh,SUMO Mot1 rescue,Yeast Mot1 SUMO
CSc1ccccc1NC(=O)CN(C)C(=O)c1ccc(-n2cccn2)cc1,·,14,·,·,·,-3,·
O=C1C2CCCN2C(=S)N1C1CCCCC1 (stereo unspecified),-1,0,-2,2,2,622*,-1
O=C(CSc1ncnc2nc[nH]c12)Nc1ccccc1C(F)(F)F,-2,14,-4,12,5,727*,0
Cn1cccc1CC(=O)N/N=C/c1cccc([N+](=O)[O-])c1,-6,-25,-5,5,1,409*,0
O=C(N=C1SC2CS(=O)(=O)CC2N1c1ccc(F)c(Cl)c1)C1CC1 (stereo unspecified),-2,9,-1,13,11,518*,0
C=CCn1c(=N)c(C(=O)NCCCOC)cc2c(=O)n3ccccc3nc21,7,2,-3,-4,-6,603*,0
COc1ccccc1CNc1ncnc2sccc12,0,12,-5,-1,-2,-11,·
CCCNC(=O)c1cn(CC)c2cc(N3CCN(C)CC3)c(F)cc2c1=O,3,15,-5,18,6,1,·
Clc1ccc(CNCc2cccs2)cc1Cl,-5,6,-4,-13,43,363*,1
O=[N+]([O-])c1ccc2nc(Cl)nc(-c3ccccc3)c2c1,-2,9,-4,-17,4,24,·
CCN(CC)/C(=N\S(=O)(=O)c1ccc(F)cc1)c1ccccc1,-2,8,-3,7,1,551*,0[21 µM]
CCN(c1ccc(NC(=O)COC(=O)c2cccs2)cc1)C(C)C,-1,34,-1,7,-6,-2,·
CCc1c(C)c2ccc(OCC(=O)OC(C)C)c(C)c2oc1=O,-1,17,-4,-4,-3,379,1
Cc1cc(C)c2c(=O)n(CC(=O)Nc3ccc(Cl)cc3)sc2n1,-3,21,-2,-12,·,-30,·
CCCS(=O)(=O)N1CCC(C(=O)N2CCc3ccccc3C2)CC1,0,9,-1,6,-4,397*,0
O=C(CCN1CCC(c2ccccc2)C1)c1cccs1 (stereo unspecified),-2,41,1,-4,0,36,·
CCOc1cccc(C(=O)N(Cc2cccc(F)c2)C2CCS(=O)(=O)C2)c1 (stereo unspecified),-2,9,1,-2,10,·,·
Cc1cccc(NC2SC(=O)N(c3ccccc3)C2=O)c1 (stereo unspecified),-1,2,-1,-22,-2,-26,·
Cc1cc(C)cc(C(=O)Oc2cc(C)[nH]c(=O)c2[N+](=O)[O-])c1,-2,29,-4,-6,13,366*,0
O=C(CCCc1nc(-c2ccc(Cl)cc2)no1)NC1CCCCC1,1,33,0,6,17,861*,1
Cc1oc2c(cc(NS(=O)(=O)c3cccs3)c3ccccc32)c1C(=O)OC(C)C,2,8,0,4,2,-42,·
CCOc1ccc(S(=O)(=O)N2CCOCC2)cc1NC(=O)CSCc1c(C)noc1C,·,25,·,-1,·,9,·
Cc1nc(CS(=O)(=O)c2ccc(Cl)cc2)cc(N2CCOCC2)n1,-1,17,-2,-12,-6,21,·
Cc1ccc(SCCC(=O)Nc2ccc(OCc3ccccc3)cc2)cc1,-2,13,-3,10,29,968*,0
O=C1CCc2cc(S(=O)(=O)N3CCCC3C(=O)NC3CCCCCCC3)ccc2N1 (stereo unspecified),-2,8,-2,3,-19,5,·
SMILES,VIM-2 inh,NLRP3 yeast inh,IMP-1 inh,PolyA inhibitor,NALP1 inh,SUMO Mot1 rescue,Yeast Mot1 SUMO
O=C(Nc1nccs1)c1ccc(S(=O)(=O)c2ccccc2)cc1,-1,-5,-6,-3,15,695*,0
CCN1CCN(CC(=O)Nc2ccc(Cl)c(Cl)c2)C(=O)C1=O,-4,13,-5,6,14,-8,·
C/C(=N/OC(=O)c1ccc(Cl)cc1Cl)c1oc(C)nc1C,-3,21,0,8,5,5,·
Cc1ccc(S(=O)(=O)N2CCOCC2)cc1NC(=O)CSc1nnc(NC2CC2)s1,·,20,·,·,·,-15,·
COc1cnc(-c2ccccn2)nc1Sc1ccc(C)cc1,4,38,-5,-46,-5,17,·
Cc1cc(C)c(S(=O)(=O)c2cccc(C)c2C)c(=O)[nH]1,-1,7,0,-8,33*,415*,0
COc1ccc2nc(NC(=O)c3cccc(S(=O)(=O)N4CCOCC4)c3)sc2c1,-3,23,-2,-1,-8,102,·
c1coc(-c2nnc3sc(Cc4cccs4)nn23)c1,2,19,-4,-15,4,120,·
CCN1C(=S)N[C@@H](CCc2ccccc2)C(C(=O)OC)=C1C,-2,23,-5,-14,-16,+,0
COc1ccccc1CCNC(=O)/C(=C/c1cccnc1)NC(=O)c1ccccc1,-2,10,-4,25,18,391*,0
CCOc1ccc(/C=N/NC(=O)c2ccc(CSc3nc4ccccc4[nH]3)cc2)cc1,-3,-3,-4,-7,17,508*,0
O=C(CSc1nnc(CNC(=O)c2ccccc2)o1)NCc1ccco1,0,0,0,-1,10,800*,0
COc1ccc(N(C(=O)c2ccco2)C(C(=O)NC2CCCCC2)c2ccccc2)cc1 (stereo unspecified),-3,4,-1,8,·,694*,1
Cc1cc(NC(=O)CSc2ncnc3sccc23)no1,0,26,-2,2,1,·,·
CC(=O)COc1ccc2c3c(c(=O)oc2c1C)CCCCC3,-6,11,-1,5,2,-20,·
